Bioassay records: PubChem, The Scripps Research Institute Molecular Screening Center
GPR7 antagonist = blocks human GPR7 receptor signaling. P48145. GPR7-expressing cells, fluorescence antagonist assay. inhibition, % at 4.4 µM. 1.1% of 290,000 active. AID 1861; in the data active = inhibition above about 16%, passing the limit was not always enough;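 note: cells stimulated with the agonist NPW; 0% = agonist with vehicle and 100% = vehicle without agonist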
Target sequence (P48145 whole entry, looked up): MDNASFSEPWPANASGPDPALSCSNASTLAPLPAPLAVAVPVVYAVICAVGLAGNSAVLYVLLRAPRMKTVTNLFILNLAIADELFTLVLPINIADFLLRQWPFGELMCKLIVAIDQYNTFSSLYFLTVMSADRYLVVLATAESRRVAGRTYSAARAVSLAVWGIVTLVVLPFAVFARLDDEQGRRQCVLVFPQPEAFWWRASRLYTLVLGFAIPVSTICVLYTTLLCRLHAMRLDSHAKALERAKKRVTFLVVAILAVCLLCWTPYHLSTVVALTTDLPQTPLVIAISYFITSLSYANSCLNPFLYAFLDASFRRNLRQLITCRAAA
GalR3 antag = blocks the human galanin receptor 3. O60755. HEK293 GalR3-CNG cAMP membrane potential fluorescence; galR3 body fused to GalR1 C-terminus. inhibition, % at 3 µM. 0.44% of 360,000 active. AID 651719;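 active = inhibition above the screen-wide average plus 3 SD, cut at about 13% in these data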;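 note: forskolin and galanin both at EC90 stimulate the cells; cAMP rise reported by CNG channel membrane potential dye signal; 0% = forskolin plus galanin with DMSO and 100% = forskolin alone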
Target sequence (O60755 1-299 limits assumed): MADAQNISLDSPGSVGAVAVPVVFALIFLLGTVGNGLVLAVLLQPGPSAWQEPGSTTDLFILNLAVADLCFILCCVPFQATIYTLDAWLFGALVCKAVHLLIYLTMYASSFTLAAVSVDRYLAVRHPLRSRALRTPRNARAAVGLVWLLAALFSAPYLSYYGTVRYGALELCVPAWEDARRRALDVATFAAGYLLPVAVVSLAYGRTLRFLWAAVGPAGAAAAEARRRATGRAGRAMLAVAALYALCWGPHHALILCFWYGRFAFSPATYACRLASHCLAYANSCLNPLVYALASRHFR
OX1R antag-1 = antagonists of human orexin 1 receptor | 0.43% of 330,000 active | CHO/OX1R cells, Fluo-8 calcium fluorescence, orexin A | inhibition, % at 5 µM | AID 434989 | O43613;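 active = inhibition above its plate's threshold, mean inhibition of all tested compounds on the plate plus 3 SD, cut at about 37% in these data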;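 note: 0% = orexin A challenge wells and 100% = SB-334867-A antagonist wells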
OX1R antag-2 = blocks the human orexin 1 receptor; inhibition, % at 6.6 µM; 1.8% of 330,000 active; OX1R-expressing cells, FRET antagonist read-out; in the data active = inhibition mostly above about 38%, no sharp cut-off; inactive = mostly below about 40%;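 note: 0% = agonist challenge alone and 100% = reference antagonist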
CHO parental Ca = counter-screen: ATP calcium response change in parental CHO cells; parental CHO-K1, ATP-induced calcium, Fluo-8 fluorescence; inhibition, % at 5.6 µM; 0.63% of 330,000 active;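 active = inhibition above that plate's mean sample inhibition plus 3 SD, cut at about 26% in these data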;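 note: 0% = ATP-challenged DMSO wells and 100% = DMSO wells without ATP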
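Test system: untransfected parental CHO cell line; also added: ATP stimulus; dosing: 5.6 µM, single dose; signal: calcium-sensitive Fluo-8 fluorescence; measure: percent inhibition of ATP-evoked calcium rise, normalized to controls; benchmarks: low control ATP plus DMSO, high control DMSO only; replication: one well per compound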
GalR3 antag conf = confirmation of human galanin receptor 3 antagonists; inhibition, % at 3 µM; HEK293 GalR3 CNG cAMP biosensor, membrane potential fluorescence; galR3 fused to GalR1 carboxy tail; challenged with forskolin and galanin at EC90; shares compounds with GalR3 antag; 59% of 1,600 active;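 active = inhibition above the primary screen's cutoff, the mean inhibition of all screened compounds plus 3 SD, cut at about 13% in these data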;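 note: 0% = forskolin plus galanin and 100% = forskolin alone with DMSO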
CNG parental = counter-screen for GalR3 antagonists: nonspecific agonists in parental HEK-CNG cells. HEK293-CNG parental cells, cAMP membrane potential fluorescence; normalised: DMSO wells 0%, forskolin wells 100%. shares compounds with GalR3 antag. AID 652268. 10% of 1,600 active. activation, % at 3 µM; in the data active = activation above about 1.3%
Numbers without * were called inactive; . = no result given. Rows were chosen to be rich in hits. Some 3.1% of all compounds tested hit in one or more screens of this group.

SMILES	GPR7 antagonist	GalR3 antag	OX1R antag-1	OX1R antag-2	CHO parental Ca	GalR3 antag conf	CNG parental
CNC[C@H]1Oc2ccc(NC(=O)Nc3ccc4c(c3)OCO4)cc2C(=O)N([C@H](C)CO)C[C@@H]1C	.	15*	-11	12	-3	8	0
O=C1c2ccccc2C(=O)N1C1C(=O)N2CCSC12C(=O)OCc1ccccc1 (stereo not drawn)	.	-3	.	.	.	.	.
CC(C)Oc1cccc(C(=O)C2CCCN(Cc3cnc(N4CCOCC4)s3)C2)c1 (stereo not drawn)	2	40*	-47	6	-22	30*	0
c1csc(CNc2nc(-c3cccs3)nc3ccccc23)c1	-20	-4	-20	9	-2	.	.
CC(=O)c1ccc(NS(=O)(=O)c2cccc3cccnc23)cc1	.	-4	.	.	.	.	.
COc1ccc(C(=O)OC(C)CN2CCOCC2)cc1 (stereo not drawn)	-2	-12	8	-6	-9	.	.
O=C(O)CC12CC3CC(C1)CC(n1ncc(NCc4ccco4)c(Cl)c1=O)(C3)C2	-8	15*	0	22	1	11	0
COc1ccc(C(=O)NC2CCCN(Cc3ccccc3F)C2)c(OC)c1OC (stereo not drawn)	-22	16*	-32	10	-24	9	0
O=C(Nc1cc2nn(-c3ccccc3)nc2cc1Cl)c1ccco1	-18	1	-15	21	-3	.	.
CC(=O)Nc1ccc(OCC(=O)Nc2ccc(Cl)c(S(=O)(=O)N3CCOCC3)c2)cc1	.	31*	54*	19	29*	92*	-1
COc1ccc(C2=NS(=O)(=O)N(C)C(C(=O)N3CCC(C)CC3)=C2)cc1	9	.	-16	14	2	.	.
CCOc1cc(C2NC(=O)NC(C)=C2C(=O)OCc2ccccc2)ccc1O (stereo not drawn)	-13	13*	-12	10	-12	15*	0
Cc1ccc(NC(=O)CSc2ncn[nH]2)cc1S(=O)(=O)N1CCOCC1	-3	18*	4	2	-1	8	0
COc1ccc(CCNC(=O)Cn2nc(C)c3c(C)n(-c4ccccc4)nc3c2=O)c(OC)c1	-9	3	-40	11	-36	.	.
O=C(COC(=O)/C=C/c1cccc(Cl)c1)Nc1ccc2[nH]c(=O)[nH]c2c1	.	35*	-17	11	5	44*	6.9*
CC(N=Cc1cc([N+](=O)[O-])ccc1O)c1ccccc1 (stereo not drawn)	-15	-1	-12	28	-14	.	.
O=c1c2ccccc2c(C=Nc2ccc(S(=O)(=O)N3CCCCC3)cc2)c(O)n1-c1ccc(Cl)cn1	-8	-2	-20	4	-9	.	.
COC(=O)CC#C[C@H](C)[C@@H](NS(C)(=O)=O)C(C)(C)COCc1ccccc1	.	-7	.	.	.	.	.
CCOC(=O)N1CCN(S(=O)(=O)c2ccc(NC(C)=O)cc2)CC1	-10	-10	-17	2	1	.	.
Oc1c(Br)cc(Br)cc1C=NCc1ccccc1	0	.	-20	-13	13	2	1
CN1CCN(C(=S)C(=O)Nc2ccc(Br)cc2)CC1	4	40*	-9	16	1	4	0
OC(c1ccc2ccccc2c1)c1ncc(-c2ccc(C(F)(F)F)cc2)[nH]1 (stereo not drawn)	.	-2	.	.	.	.	.
CCCCCCCCN1C(=O)[C@@H](CC(=O)N2CCN(C(=O)C3CC3)CC2)C[C@@]2(C(=O)OC)C1=C[C@H](C(C)(C)C)O[C@@H]2C	.	0	.	.	.	.	.
COC(=O)C(C(=O)OC)[C@@H]1C=C[C@H](C[N+](=O)[O-])N(C(C)=O)C1	.	-7	.	.	.	.	.
O=C(Nc1ccc(F)cc1)C1CCCN(S(=O)(=O)c2cccc3cccnc23)C1 (stereo not drawn)	-10	2	-15	31	-26	.	.
SMILES	GPR7 antagonist	GalR3 antag	OX1R antag-1	OX1R antag-2	CHO parental Ca	GalR3 antag conf	CNG parental
O=Cc1ccc(OCc2cn(CC(=O)c3ccc(O)cc3)nn2)cc1	.	-4	.	.	.	.	.
CCCCCC(O)C=CC1C(O)CC(O)C1CC=CCCCC(=O)O (stereo not drawn)	.	96*	.	.	.	95*	0
COc1ccc(-c2cnc3c(NC=O)cc(-c4ccc(F)cc4)cn23)cc1OC	.	15*	.	.	.	21*	1
COc1ccc(C(c2nnnn2C2CCCCC2)N2CCN(c3ccc(OC)cc3)CC2)cc1 (stereo not drawn)	-10	-3	-9	29	-8	.	.
COc1ccc(OC)c(C2C3=C(COC3=O)Nc3cc4c(cc32)OCO4)c1 (stereo not drawn)	17	28*	-11	1	-18	23*	1.4*
COc1cc2c3c(c1)C(C)CC(C)(C)N3C(=O)C2=O (stereo not drawn)	14	22*	-77	44*	0	23*	1
Cc1noc(C)c1C(=O)N1CCC1(C)C(=O)NS(=O)(=O)c1cccc(F)c1 (stereo not drawn)	.	-8	.	.	.	.	.
Cc1cccc(Nc2nc(NCc3ccco3)c3ccccc3n2)c1	13	45*	44	19	74*	54*	8.7*
COc1ccc(S(=O)(=O)N/N=C\c2ccc3c(c2)OCO3)c(OC)c1	-2	100*	.	.	.	73*	0
Cc1cn([C@H]2C[C@H](O)[C@@H](CNCc3cnc(N4CCOCC4)s3)O2)c(=O)[nH]c1=O	.	-6	.	.	.	.	.
COc1ccc(N(CC(=O)N/N=C/c2ccc(OC)c(OC)c2)S(=O)(=O)c2ccccc2)cc1	-6	14*	-15	4	-13	34*	0
O=C1NC2(Nc3ccccc31)C(=O)Nc1ccc(Br)cc12 (stereo not drawn)	-3	-1	-5	18	7	.	.
CCOC(=O)c1c(C)[nH]c(C(=O)COC(=O)[C@H](C)NC(=O)c2ccccc2Cl)c1C	-8	18*	2	23	-23	14*	0
COc1cccc(/C=C/C(=O)OCC(=O)Nc2nnc(-c3ccccc3)o2)c1OC	.	13*	.	.	.	2	1
COc1ccc(CCNC(=O)COC(=O)/C=C/c2cccs2)cc1	-11	.	-6	19	-3	0	1
CC(=O)c1sc(N/N=C/c2cccc(O)c2)nc1C	12	2	-21	30	-9	.	.
O=C(OCC(=O)N1CCN(C(=O)c2ccco2)CC1)c1cc(-c2ccc(Cl)c(Cl)c2Cl)nc2ccccc12	-12	-4	-30	23	-40	.	.
CC(=O)N(CN1C(=O)c2ccccc2C1=O)c1cccc(C)c1	11	0	-2	14	-18	.	.
Cn1nc(C(C)(C)C)cc1C(=O)NCc1ccc2c(c1)OCO2	13	105*	15	45	48*	108*	-1
CCN(c1ccccc1)S(=O)(=O)c1ccc(C(=O)Oc2ccc(C(C)=O)cc2)cc1	-7	14*	-3	5	-7	-2	0
O=C(OCN1C(=O)c2ccccc2C1=O)c1cc(S(=O)(=O)N2CCOCC2)ccc1F	.	13*	.	.	.	24*	0
O=C(OCCN1C(=O)c2cccc3c(N4CCOCC4)ccc(c23)C1=O)c1ccccc1Cl	0	15*	82*	69*	91*	74*	2.9*
